The list is not random: actives were taken first. Their share in the collection is about 2.3%.
V1R ag counter = counter-screen for oxytocin receptor agonists: human V1a receptor agonists | activation, % at 3 µM | 0.25% of 320,000 active | CHO-V1R cells, Fluo-8 calcium fluorescence, agonist mode; 0% DMSO, 100% 3 nM vasopressin;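 active = activation above the mean activation of all tested compounds plus 3 SD, per screening run, cut at about 20% in these data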;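 note: signal is peak over basal fluorescence ratio across a 100 second FLIPR read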
TAAR1 antagonist = human TAAR1 antagonism; 1.5% of 360,000 active; inhibition, % at 3 µM; CHO RD-HGA16 TAAR1, Fluo-8 calcium fluorescence, antagonist;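 active = inhibition above a per-plate cutoff, the mean inhibition of test compounds on that plate plus 3 SD, cut at about 49% in these data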
Target sequence (Q96RJ0 whole entry, looked up): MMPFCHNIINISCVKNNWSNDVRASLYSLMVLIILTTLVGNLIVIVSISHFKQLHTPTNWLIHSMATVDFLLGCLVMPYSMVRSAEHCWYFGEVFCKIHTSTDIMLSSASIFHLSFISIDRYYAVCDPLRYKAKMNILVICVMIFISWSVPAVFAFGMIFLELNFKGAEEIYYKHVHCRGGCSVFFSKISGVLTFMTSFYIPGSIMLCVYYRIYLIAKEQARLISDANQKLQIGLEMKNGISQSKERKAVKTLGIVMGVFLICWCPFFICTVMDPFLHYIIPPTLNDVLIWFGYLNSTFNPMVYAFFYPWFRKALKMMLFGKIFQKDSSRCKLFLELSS
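Material: RD-HGA16 CHO cells with stable hTAAR1 and Gα16; Dosing: single nominal final test compound concentration of 3 µM; Schedule: seeding 17-24 h prior, 75-min 37 °C, 30-min RT dye loading; Detection: kinetic Fluo-8 calcium fluorescence measurement; Measure: % inhibition from peak post-agonist over basal fluorescence ratio; Benchmarks: vehicle and agonist controls.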
TAAR1 ag = human TAAR1 agonism | Q96RJ0 | CHO RD-HGA16 TAAR1, Fluo-8 calcium fluorescence; vehicle wells 0%, saturating PEA agonist 100% | activation, % at 3 µM | 0.99% of 360,000 active | AID 624467;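 active = activation above the mean activation of all test compounds in the run plus 3 SD, cut at about 38% in these data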
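Assay system: CHO-derived RD-HGA16 cells with stable Gα16 and human TAAR1; timing: 17-24 h seeding, 75 min 37 °C dye, 30 min RT; read-out: % activation from peak over basal fluorescence ratio, DMSO-to-PEA scaled; measured by: kinetic Fluo-8 calcium fluorescence; benchmarks: low control DMSO, high control PEA (EC100); doses: 3 µM single concentration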
OXTR ag = activates the human oxytocin receptor; P30559; CHO-OTR cells, Fluo-8 calcium fluorescence; normalized: DMSO 0%, oxytocin 100%; activation, % at 3 µM; 0.32% of 320,000 active;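 active = activation above the mean of all tested compounds plus 3 SD, cutoff set per screening run, cut at about 20% in these data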;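 note: peak over basal fluorescence ratio from a 100 s FLIPR kinetic read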
Target sequence (P30559 whole entry, looked up): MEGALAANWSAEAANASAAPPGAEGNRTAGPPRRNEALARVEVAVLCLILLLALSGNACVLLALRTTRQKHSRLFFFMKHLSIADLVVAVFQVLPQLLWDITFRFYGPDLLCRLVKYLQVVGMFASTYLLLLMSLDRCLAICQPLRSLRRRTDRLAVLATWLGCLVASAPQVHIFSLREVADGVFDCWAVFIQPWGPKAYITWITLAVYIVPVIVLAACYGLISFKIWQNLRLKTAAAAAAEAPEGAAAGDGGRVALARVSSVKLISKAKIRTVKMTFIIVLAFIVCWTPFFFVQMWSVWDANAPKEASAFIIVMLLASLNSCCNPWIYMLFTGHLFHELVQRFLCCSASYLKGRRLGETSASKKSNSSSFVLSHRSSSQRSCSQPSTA
OXTR potentiate = human OXTR potentiation. AID 2445. 0.061% of 320,000 active. CHO-OTR cells, Fluo-8 calcium fluorescence, potentiator mode; 0% = oxytocin EC15, 100% = EC100. activation, % at 3 µM;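 active = activation above that plate's cutoff, the mean activation of tested compounds plus 3 SD, cut at about 6.6% in these data, passing the limit was not always enough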
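Assay system: CHO-OTR cells, human receptor / Also added: oxytocin at about EC15, sub-maximal agonist stimulus / Dosing: single dose, 3.0 µM nominal final compound concentration / Incubation: 6 min pre-incubation, 100 s read / Technique: Fluo-8 calcium dye fluorescence / Read-out: % activation vs EC15 and EC100 oxytocin / Benchmarks: EC15 oxytocin low, 75 nM oxytocin high / Replicates: singlicate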
TAAR1 ag conf = confirmation of human TAAR1 agonists; activation, % at 3 µM; CHO RD-HGA16 TAAR1, Fluo-8 calcium fluorescence; scaled: DMSO 0%, maximal phenethylamine 100%; 82% of 2,400 active; shares compounds with TAAR1 ag; AID 651783;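 active = activation above a cutoff set at the run's mean compound activation plus 3 SD, cut at about 39% in these data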
Ga16 ag counter = nonselective agonism, TAAR1 counter-screen; AID 651787; activation, % at 3 µM; 50% of 2,400 active; CHO-Ga16 parental, Fluo-8 calcium fluorescence; normalized to maximal ATP response, DMSO zero; shares compounds with TAAR1 ag;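 active = activation above the run cutoff, the mean activation over all tested wells plus 3 SD, cut at about 12% in these data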
TAAR1 desens = human TAAR1 agonist that also desensitizes the receptor; shares compounds with TAAR1 ag; CHO RD-HGA16 hTAAR1, Fluo-8 calcium, beta-PEA response inhibition; inhibition, % at 3 µM; 46% of 2,400 active; AID 651951;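 active = inhibition above the run cutoff, the mean inhibition of all test compounds plus 3 SD, cut at about 49% in these data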;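 note: beta-PEA stimulus applied at its EC80; loss of beta-PEA calcium signal after compound pretreatment read as receptor desensitization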
Ga16 nonsel ant = nonselective Ga16 antagonism, counter-screen; shares compounds with TAAR1 ag; CHO-Ga16 ATP-induced calcium, Fluo-8 fluorescence; inhibition, % at 3 µM; 39% of 2,400 active;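 active = inhibition above the plate's mean compound inhibition plus 3 SD, computed per plate, cut at about 22% in these data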
Each line names hits and unclear results; the compound was inactive in the other large screens (follow-up assays come after a bar, where shown).

N#CC(C#N)=C1C=CC=CN1/C(=C\c1ccccc1)C(=O)c1cccs1	none
COc1cccc(-c2cc(C(=O)Nc3cnn(Cc4ccc(F)cc4)c3)no2)c1	TAAR1 ag 46 | TAAR1 ag conf inactive | Ga16 ag counter inactive | TAAR1 desens inactive | Ga16 nonsel ant 23
Cc1ccc(SCC(=O)Nc2ccc(N3CCN(C)CC3)c(F)c2)c(C)c1	TAAR1 antagonist 52, TAAR1 ag 60 | TAAR1 ag conf 80 | Ga16 ag counter inactive | TAAR1 desens 75 | Ga16 nonsel ant inactive
CN(CCc1ccccc1)c1cc2c(c3c1ccn3C)C1CCC2C1 (stereo not given)	TAAR1 ag 82 (no result: V1R ag counter, OXTR ag, OXTR potentiate) | TAAR1 ag conf 52 | Ga16 ag counter inactive | TAAR1 desens inactive | Ga16 nonsel ant inactive
Cc1ccc(S(=O)(=O)NC(N)=NCCc2ccc(Cl)cc2)cc1	none
FC(F)Oc1ccc(-n2cc(-c3ccc(Cl)cc3)[n+]3c2CCCCC3)cc1	none
CC(=C/c1ccccc1)/C=N/n1cnnc1	TAAR1 ag 96 | TAAR1 ag conf inactive | Ga16 ag counter 59 | TAAR1 desens inactive | Ga16 nonsel ant inactive
N#Cc1cc(C(=O)c2cc(F)ccc2O)cn(-c2nccs2)c1=O	V1R ag counter 84, TAAR1 antagonist 68, TAAR1 ag 105, OXTR ag 135 | TAAR1 ag conf 91 | Ga16 ag counter 112 | TAAR1 desens 67 | Ga16 nonsel ant 74
Cc1cc2n(n1)SC(Nc1ccccc1)N2 (stereo not given)	none
CCc1ccc(S(=O)(=O)NCCOc2cccc3cccnc23)cc1	none
O=C(O)C1C2C=CC(C3CC23)C1C(=O)NCCc1ccccc1 (stereo not given)	TAAR1 antagonist 93, TAAR1 ag 91 | TAAR1 ag conf 96 | Ga16 ag counter inactive | TAAR1 desens 97 | Ga16 nonsel ant inactive
Cc1cccc(NC(=O)c2cccc3c2-c2ccccc2C3=O)n1	none
COc1cccc(C(O)c2nc(-c3cccc(C#N)c3)cs2)c1 (stereo not given)	none (no result: V1R ag counter, OXTR ag, OXTR potentiate)
Cn1c(C(=O)N2CCN(c3nc4ccccc4s3)CC2)cc2sccc21	TAAR1 ag 46 | TAAR1 ag conf inactive | Ga16 ag counter 14 | TAAR1 desens inactive | Ga16 nonsel ant 25
CCCOc1ccc(C2(C(=O)O)CCCC2)cc1	none
COc1ccccc1CNC(=O)C(=O)NCC1OCCCN1S(=O)(=O)c1ccc(F)cc1C (stereo not given)	none
NC(COCc1ccccc1)c1csc(Nc2nccc(C(F)(F)F)n2)n1 (stereo not given)	none (no result: V1R ag counter, OXTR ag, OXTR potentiate)
C[C@H]1[C@H](c2ccccc2)Oc2cccc(NCCc3ccccc3)c2S(=O)(=O)N1Cc1cccc(Cl)c1	TAAR1 ag 39.7 (no result: V1R ag counter, OXTR ag, OXTR potentiate) | TAAR1 ag conf 62.0 | Ga16 ag counter inactive | TAAR1 desens inactive | Ga16 nonsel ant inactive
O=C(NCc1cccc(F)c1)c1cccc2c1C(=O)c1ccc(N3CCOCC3)cc1S2(=O)=O	none
O=C(O)C1C2CCC(C2)C1C(=O)NCCC1=CCCCC1 (stereo not given)	TAAR1 antagonist 85, TAAR1 ag 80 | TAAR1 ag conf 94 | Ga16 ag counter inactive | TAAR1 desens 77 | Ga16 nonsel ant inactive
O=c1cc(Nc2ccc3c(c2)OCO3)[nH]c(=O)n1-c1ccc(Br)cc1	TAAR1 ag 48 | TAAR1 ag conf 76 | Ga16 ag counter inactive | TAAR1 desens inactive | Ga16 nonsel ant inactive
Cc1c(C(=O)N2CCCCC2)c(S(=O)(=O)NCCc2ccccc2)c(C)n1C	none
O=C(/C=C/c1ccccc1)Nc1cccc(C(=O)N2CCCC2)c1	none (no result: V1R ag counter, OXTR ag, OXTR potentiate)
C=CCOc1ccccc1CN1CCN(CCc2ccccc2)C(CCO)C1 (stereo not given)	none
NS(=O)(=O)c1ccc(CCNc2cc(=O)n(Cc3ccc(F)cc3)c(=O)[nH]2)cc1	none
COC(=O)C1=C(C)N(Cc2cccc(C(F)(F)F)c2)C(=NCc2ccc3c(c2)OCO3)NC1c1ccccc1 (stereo not given)	TAAR1 ag 43.3 (no result: V1R ag counter, OXTR ag, OXTR potentiate) | TAAR1 ag conf 46.5 | Ga16 ag counter 14.4 | TAAR1 desens inactive | Ga16 nonsel ant 27.1
CSCC(=O)N1CCCC(CNC(=O)c2ccc(-c3ccccc3)cc2)C1 (stereo not given)	none
Cc1ccc(NC(=O)CSc2nnnn2C)cc1S(=O)(=O)N1CCCCC1	none (no result: V1R ag counter, OXTR ag, OXTR potentiate)
Cc1ccc(C)c(NC(=O)c2ccccc2NS(=O)(=O)c2cc([N+](=O)[O-])ccc2C)c1	none
Cc1ccc(NC(=O)N2CCc3ccccc3C2)c(C)c1	TAAR1 ag 92 | TAAR1 ag conf 66 | Ga16 ag counter inactive | TAAR1 desens inactive | Ga16 nonsel ant inactive
Cc1ccc(NS(=O)(=O)c2ccc(C(=O)N3CCCC(C(F)(F)F)C3)cc2)cc1 (stereo not given)	V1R ag counter 49, TAAR1 antagonist 89, TAAR1 ag 142, OXTR ag 53 | TAAR1 ag conf 125 | Ga16 ag counter 90 | TAAR1 desens 88 | Ga16 nonsel ant 48
NC[C@@H]1O[C@H](C23CC4CC(CC(C4)C2)C3)Cc2c1ccc(O)c2O	TAAR1 antagonist 71, TAAR1 ag 68 | TAAR1 ag conf 109 | Ga16 ag counter 13 | TAAR1 desens 88 | Ga16 nonsel ant 29
ClC(/C=N/n1cnnc1)=C/c1ccccc1	TAAR1 ag 76 | TAAR1 ag conf 62 | Ga16 ag counter 30 | TAAR1 desens inactive | Ga16 nonsel ant inactive
CC(C)Cc1ccc(C(C)C(=O)Nc2cccnc2)cc1 (stereo not given)	V1R ag counter 43, TAAR1 antagonist 63, TAAR1 ag 84, OXTR ag 46 | TAAR1 ag conf 126 | Ga16 ag counter 65 | TAAR1 desens 79 | Ga16 nonsel ant 43
Fc1ccccc1-c1nc(-c2ccc(-c3nn[nH]n3)cc2)no1	TAAR1 ag 51 | TAAR1 ag conf inactive | Ga16 ag counter 16 | TAAR1 desens inactive | Ga16 nonsel ant inactive
CCOc1ccc(-c2c(C(=O)N/N=C/c3ccc(C)cc3)nnn2-c2nonc2N)cc1	TAAR1 ag 122 | TAAR1 ag conf 118 | Ga16 ag counter 73 | TAAR1 desens 76 | Ga16 nonsel ant 48
O=c1ccc(=O)n2n1CC(O)C2	none
COc1ccc(NC(=O)CN(C)CC(=O)Nc2cccc(F)c2)cc1S(=O)(=O)N1CCCCC1	none (no result: V1R ag counter, OXTR ag, OXTR potentiate)
